Measurements as given in the EternaBench riboswitch data.

Tested on: MS2 coat protein
Assay: apparent Kd, MS2 coat protein; higher = weaker binding; RNA-MaP array; FMN 200 µM where present
Summary of the method: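 Two titrations, one without ligand and one with constant ligand, were run with SNAP-549-labelled MS2 coat protein from 0.7 or 1.5 nM, doubling to 3 µM. The targets were designs transcribed by stalled E. coli RNA polymerase on Illumina sequencing-chip clusters, in 100 mM Tris-HCl pH 7.5, 80 mM KCl, 4 mM MgCl2, BSA, DTT, yeast tRNA and Tween-20. The apparent Kd is the median of filtered per-cluster binding-curve fits, with green signal normalised to red-channel RNA signal and control-cluster median Fmax.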

[1] = designed as: OFF switch for flavin mononucleotide, no ligand
[2] = ligand present: flavin mononucleotide, designed as: OFF switch for flavin mononucleotide
[3] = designed as: ON switch for flavin mononucleotide, no ligand
[4] = ligand present: flavin mononucleotide, designed as: ON switch for flavin mononucleotide

| Sequence | apparent Kd [1] | apparent Kd [2] | apparent Kd [3] | apparent Kd [4] |
| --- | --- | --- | --- | --- |
| ACUAGAUGAGGAUAUGCAUGUUUUCGUGUUCUUCUAGAUUAACAUGAGGAUCACCCAUGUAGAAGGCGUCAAUU | 41.5 nM | 132 nM | – | – |
| GAGGUGUUAGGAUAUCGGAGAUGGAGAAGAACGGGAAGAGGCGAGAAGGAACAUGAGGAUCACCCAUGUAGGUG | 433 nM | 329 nM | – | – |
| AUUUAUGGCCAGAAGGACAUGAGGAUCACCCAUGUAGGAUAUGGACGAUUUUGCUCGGCGGCUUGUUUAGGAAGCACCGGUGGU | – | – | 10.7 nM | 6.85 nM |
| UGGUCAACAUCAGGAUAUUAACAUGGGCUACACUAAGAAGGGAUAAUGAAAUACGAACUAAACGCACAUGAGGAUCACCCAUGU | – | – | 34.4 nM | 25 nM |
| ACUACAUGAGGAUCACCCAUGUGAAUAAUAAAAGUAACAAGCAGAAGGUGACCUCGUCUCCUGGUCAAGGAUAUGCAAGAAAGA | – | – | 267 nM | 33.7 nM |
| AGAAACUACGAGAAGGACAUAUGGUUCUUCAGUUACAUGAGGAUCACCCAUGUAGGAUAUCGUAGUUUCAGGAUCGUGAGAUCA | 7.33 nM | 21.7 nM | – | – |
| GAUCACUGAGGAUAUACGCAGAUACAAAGUAUCUGAUUGUGACAUGAGGAUCACCCAUGUAGAAGGCAGAGGUC | 37.2 nM | 124 nM | – | – |
| GGUUUGGGAGGAUAUGGUUUUAAUAACAUGAGGAUCACCCAUGUAAAUAGAUCUUCGAGGCCAGAAGGCUCGGGCC | 63.8 nM | 120 nM | – | – |
| AGAAACUACGAGAAGGACAUGUGGUCCUUCAGAAACAUGAGGAUCACCCAUGUAGGAUAUCGUAGUUUCAGGAUCGUGAGAUCA | 54.4 nM | 20.8 nM | – | – |
| CGGCAUCAUGUAGGAUAUGCGUGGCGAAGCUAUGCAGAAGGACAUGAGGAUCACCCAUGUCUUACUGUGCGUACACAGUUGCCG | 6.29 nM | 11.2 nM | – | – |
| CCAUGCGGAUGAGGAUAUUCAUUUAUGAGGAUAGAAGAAGGCAUACAUGAGGAUCACCCAUGUAUACGCAUGAGGAUCCCUUAC | 34.2 nM | 27.2 nM | – | – |
| UGAUAGGACAGAGGAUAUGCGUAUAGUUACCUCUACAUGAGGAUCACCCAUGUAGAAGGCUGUCCUAUCUAAGUCGGAAACGAC | 5.8 nM | 5.61 nM | – | – |
| AGGUAAGACUUAAUUGUGCUGGUGAGAAGGCAAAUGGUUGUGACCAACAUGAGGAUCACCCAUGUUGAGGAUAUCAUCGGUAUC | 86.2 nM | 361 nM | – | – |
| CUGAUGUGAGGAUAUCGGGCUACAGCCCUGCUGCUAGCAAACGAGAAGGCACAUGAGGAUCACCCAUGUGAUAG | 21.6 nM | 24.3 nM | – | – |
| AAUAUUUAUUGAGGAUAUUCAUACACUGUAUACGGAGAAGGCAAACAAUCAUGAGGACAUGAGGAUCACCCAUGUUGUGACCAU | – | – | 19.8 nM | 14.3 nM |
| AGAUGGCGAGGAUAUACAUGAGGAUCACCCAUGUGAAGAAUAAUAGUGAGGAAGAAAAGUAGAAGGCGCUGUCA | 45.5 nM | 209 nM | – | – |
| GCACAUGGCAUAGGAUAUAGUUCUAUUGUUUAAAUAGGUAGUUGGACUUAACUAGAAGGAUGUUACAUGAGGAUCACCCAUGUU | – | – | 11.2 nM | 11.3 nM |
| AAAAUUGGCAGAUAAAAGGUCACACAGGAUAUACUCCCAACAUGAGGAUCACCCAUGUACUGGCGGUAGAAGGGUGGGAUCCUC | – | – | 50.7 nM | 13.5 nM |
| CUGGUGUGAGGAUAUCAGGACACGUACGCGGGCAUGUCAAAUGAGAAGGCACAUGAGGAUCACCCAUGUGGGAC | 29.7 nM | 41.6 nM | – | – |
| AUAUCACAAUUAGAACCAAUACGAACAUGAGGAUCACCCAUGUAGGAUAUGCUAGAAGUUGUGUUGCAGAAGGACAUAUACAUU | 7.63 nM | 6.63 nM | – | – |
| AUUAUAUAGACAGGAUAUAGAAUAUUAUUUUAACAUGAGGAUCACCCAUGUAACCUUAUGUGUAGCUAGAAGGGUCAUUUAUUA | 89.9 nM | 162 nM | – | – |
| CAUUAACUACAAUUACAUGAGGAUCACCCAUGUUUUGGGAUGCAGGAUAUGUGGUAUAUUAAUUAACAGAAGGGCAAUAAUUUU | – | – | 41.5 nM | 36.7 nM |
| GCGUCAGAAUUAAUUGUGACAGGCAGAAGGCCAUAUUUCAUGUCAGACAUGAGGAUCACCCAUGUGGAGGAUAUGCAGUUACAC | 43.4 nM | 98.7 nM | – | – |
| AUCCGGCGUGUAGGAUAUGGAAACGAUUAGGAUCCAGAAGGACAUGAGGAUCACCCAUGUACAUGUAAACAGUCAUCACCGGAA | 14.5 nM | 52.2 nM | – | – |
| GCCCUUUCUGAGGAUAUUAUCUGGUUCGAUUGAUAAGAAGGCAGUACAUGAGGAUCACCCAUGUGGUUCGUUUG | 99.6 nM | 242 nM | – | – |
| GUUUAUUUACAGAAGGUGUUUUACAUGAGGAUCACCCAUGUUUAAAUUUAUAAAGAAUUUAUUUACAAGGAUAUGUACAAUUUU | – | – | 34.1 nM | 19 nM |
| AGAAAUUCAGGAUAUACAUGAGGAUCACCCAUGUUUGGCGGAGGCGCCGAGAUCCCACGUAGAAGGGAAAAGAC | 28 nM | 50.6 nM | – | – |
| UGGGACGUCGUAGGAUAUGUAGGAUAUUCCUACAUGAGGAUCACCCAUGUUGACAUGGAAGAAGGACAGAAGGACGAUGUCCAU | – | – | 211 nM | 4.78 nM |

| Sequence | apparent Kd [1] | apparent Kd [2] | apparent Kd [3] | apparent Kd [4] |
| --- | --- | --- | --- | --- |
| AAUUCUUGUGAAGGAUAUACGGCGGGUCGCGCAGUAGAAGGUCACAUGAGGAUCACCCAUGUCGACAAUGCGCAGUAUCGACAA | 72 nM | 164 nM | – | – |
| GGAGAGGAAACAUGAGGAUCACCCAUGUGAGUGGUCCGAAGAUAGGAUAUCCACACGAGAAGUGUGGAGAAGGAUCACCUCUCC | 746 nM | 571 nM | – | – |
| UGUCGGAGCAGAGGAUAUUACAUGAGGAUCACCCAUGUAUGAACCAAUAGGUGGAAACAGCAAUGUAAGAAGGCUGCUCCGACA | 178 nM | 481 nM | – | – |
| AAUCCACAUGAGGAUCACCCAUGUGAGGAUAUGAUACUAUGUACUUCGGUACAUAGUAUCAGAAGGCAUAUGAA | 25.3 nM | 30.4 nM | – | – |
| GGUUAUAUAACAUGAGGAUCACCCAUGUGAGUGGUCCGAAUAUAGGAUAUCCACACGAGAAGUGUGGAGAAGGAUAAUUUAUUA | 40.7 nM | 206 nM | – | – |
| GGAAGCUCAACGGAGCUAAGGUAGAAGGAUAUCCACGGCUAUAUCCACAUGAGGAUCACCCAUGUGGAGAAGGUCUAUCUUAAG | 5.83 nM | 10.4 nM | – | – |
| AGCUAGUACCGAGGAUAUACAUACAUGAGGAUCACCCAUGUAUACAUGAAUUAAUGAGACUACAUGUAGAAGGCGGUACUAGCA | – | – | 69.1 nM | 16 nM |
| GCGUAUUAGGUGUAGCUAGACAUUCAAGAAGGGUGAAGAACAUGAGGAUCACCCAUGUAGUUUUUACAGGAUAUUGAUUUACGC | – | – | 269 nM | 14.9 nM |
| GGGCGACAUGAGGAUCACCCAUGUCAGGAUAUCGGGCCCGGGCCGAAAGGCCCGGGCCCGAGAAGGGACAGCCC | 18.8 nM | 16.6 nM | – | – |
| ACAUUGCGAGGAUAUACAUGAGGAUCACCCAUGUGGUGGCAGAUACGGUAGGACUAGUGUAGAAGGUGUCAUGG | 490 nM | 397 nM | – | – |
| GAUCAACAUGAGGAUCACCCAUGUGAGGAUAUGUAUCAUAGAUCUUCGGAUCUAUGAUACAGAAGGCAUGUAGG | 101 nM | 118 nM | – | – |
| ACAUGAUCAGGAUAUACAUGAGGAUCACCCAUGUUUAUCAAAAAAAGGCUUUCAUCAUGUAGAAGGGAUCUUGU | 20.4 nM | 65.7 nM | – | – |
| UUAUGAUAGAUAGGAUAUACAUUGGAUUUAAAAGUAGAAGGAUCAAGUGGGAAAUGAACAUGAGGAUCACCCAUGUAAUAGGUU | – | – | 109 nM | 78.6 nM |
| AACAUACAUGAGGAUCACCCAUGUUCCGGCAGGCUAGGAUAUCAAUCGAAAGUGUUAUAAUGAGAAGGAGCAUAAA | – | – | 49 nM | 29.4 nM |
| AAAAUAAGUGUGAGGAUAUGCUGGUCCUUGGAUCAGCAGAAGGCACAUGAGGAUCACCCAUGUAAUAUAUUUAU | 84.7 nM | 295 nM | – | – |
| CUAUUGCGAGGAUAUGAUUUAAAUAACAUGAGGAUCACCCAUGUUUUUACGUUGUUAUGUUCAGAAGGCGUAUUGU | 40.1 nM | 26.3 nM | – | – |
| AACUCGUCAGGAUAUGCGCACAGAUAAUACGCUUCGCAAUUGCAGAAGGGACAUGAGGAUCACCCAUGUAAAUA | 30.6 nM | 27 nM | – | – |
| GAGUGACAUGAGGAUCACCCAUGUGAGGAUAUCGGACGGACCUAGUUAACAUCCGCCGCGAGAAGGCACAUCGG | 156 nM | 27 nM | – | – |
| AGUCUGCGAGGAUAUACAUGAGGAUCACCCAUGUGCGAGAUACUAGUGAGGUCGAUUGGUAGAAGGCGCGGACA | 111 nM | 66.1 nM | – | – |
| GUGAAGAAUUAAGGAUAUUGAAUACAUAUGUUUAACAUGAGGAUCACCCAUGUGGGUUGCGGUAUCGAGAAGGUAAAUUACUGG | – | – | 111 nM | 126 nM |
| UCGUGAAGGACAGGAUAUGGACAUGAGGAUCACCCAUGUACAUGGGAAUGUAUACUGAAUUUGUACUAGAAGGGUUACAUAAAU | 29.9 nM | 20.6 nM | – | – |
| CUAUUGGCAGGAUAUGCUUUUUUAGACAUGAGGAUCACCCAUGUGAUGAAUAUUGGGUUUGCAGAAGGGCCUGAAU | 75.1 nM | 111 nM | – | – |
| CAUGGGACUUCCUCGCGGAACAUGAGGAUCACCCAUGUUGCGGAGGAUAUACUUCGGCGCUCCGAGUAGAAGGCUGCAGAUCCC | 24.4 nM | 33.1 nM | – | – |
| GUGGCUAGUACAGGAUAUUAGUGCGUGUAGUAUUGAGAAGGGUACAUGAGGAUCACCCAUGUGAUCAAUCACUGUUAAGGUCGC | 252 nM | 177 nM | – | – |
| GAGUAGGGAGGAUAUACGUGCUCAAUCCCGGAAAGCGGGAAACAUGAGGAUCACCCAUGUAGAAGGCCCAUAAA | 82.1 nM | 46.4 nM | – | – |
| GAGUUAUCAGGAUAUACAUGAGGAUCACCCAUGUCGAUCAAUCCCGUGGGAACGCACUGUAGAAGGGAUGUAGU | 32.5 nM | 33 nM | – | – |
| GGACUGGACUAGAAGGGUGAUGCGCUCGCAGACACAGGAUAUAGUCACAUGAGGAUCACCCAUGUCGGUCCAAGUGAAGAAACU | – | – | 98.2 nM | 24.4 nM |
